# Screening results from PubChem.
# GalR3 antagonist – GalR3 antagonists in HEK293 cells, primary screen, cell-based, fluorescence readout | Galanin receptor type 3 (Homo sapiens), O60755 | HEK293 GalR3-CNG cAMP membrane potential fluorescence; galR3 body fused to GalR1 C-terminus | inhibition, % at 3 µM | 360,000 compounds, 0.44% hits | AID 651719, 2012;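 active = inhibition above the screen-wide average plus 3 SD, cut at about 13% in these data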;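 also: forskolin and galanin both at EC90 stimulate the cells; cAMP rise reported by CNG channel membrane potential dye signal; 0% = forskolin plus galanin with DMSO and 100% = forskolin alone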
# Target sequence (O60755 1-299 limits assumed): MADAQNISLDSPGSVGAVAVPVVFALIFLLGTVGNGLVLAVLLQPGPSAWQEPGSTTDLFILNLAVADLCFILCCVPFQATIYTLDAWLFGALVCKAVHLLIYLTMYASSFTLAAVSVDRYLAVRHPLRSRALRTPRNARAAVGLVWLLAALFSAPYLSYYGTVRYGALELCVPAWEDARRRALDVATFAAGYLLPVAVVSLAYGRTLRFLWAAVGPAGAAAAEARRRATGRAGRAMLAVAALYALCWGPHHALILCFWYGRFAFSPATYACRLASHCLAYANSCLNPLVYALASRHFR
# GAA850 FXN act – FXN promoter activators, primary screen, cell-based, luciferase luminescence, HEK293 lucGAA850 | 360,000 compounds, 0.56% hits | HEK293 lucGAA850 FXN promoter luciferase reporter, 24 h; percent of 10 µM SAHA response | activation, % at 6 µM;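 active = activation above the average of all compounds screened plus 3 SD, cutoff fixed separately per campaign, cut at about 7.5% in these data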;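 also: 0% = DMSO wells and 100% = 10 µM SAHA wells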
# NR2E3 ag-1 – NR2E3 agonists in two-hybrid cells, primary screen, cell-based, luminescence, CHO-S, Gal4-NCOR/VP16-NR2E3; inhibition of corepressor binding, % at 3.98 µM; 360,000 compounds, 0.35% hits; AID 602229, 2012; Photoreceptor-specific nuclear receptor (Homo sapiens), Q9Y5X4; luciferase;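 active = inhibition above the mean of all tested compounds plus 3 SD, cut at about 70% in these data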;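 also: 0% = DMSO with NR2E3 transfected cells and 100% = cells lacking NR2E3 construct; higher means lower luciferase signal from less NR2E3 corepressor binding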
# Target sequence (Q9Y5X4 whole entry, looked up, the tested form may be a part): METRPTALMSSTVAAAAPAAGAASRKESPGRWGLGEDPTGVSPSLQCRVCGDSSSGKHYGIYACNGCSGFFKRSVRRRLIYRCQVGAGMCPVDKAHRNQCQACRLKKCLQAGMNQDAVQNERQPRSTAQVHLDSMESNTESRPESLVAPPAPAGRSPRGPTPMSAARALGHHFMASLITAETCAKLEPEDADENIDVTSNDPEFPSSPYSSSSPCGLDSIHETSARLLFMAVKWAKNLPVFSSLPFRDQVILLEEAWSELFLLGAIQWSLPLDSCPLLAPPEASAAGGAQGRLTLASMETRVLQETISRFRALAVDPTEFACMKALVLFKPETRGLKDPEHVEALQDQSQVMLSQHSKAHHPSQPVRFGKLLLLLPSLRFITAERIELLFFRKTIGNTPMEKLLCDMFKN
# NR2E3 ag-2 – inhibitors of NR2E3-RetCOR corepressor binding, primary screen, NR2E3 agonist project, biochemical, TR-FRET, GST-NR2E3, biotin-RetCOR. Photoreceptor-specific nuclear receptor (Homo sapiens), Q9Y5X4. inhibition of corepressor binding, % at 4.78 µM. 320,000 compounds, 0.12% hits. AID 2300, 2010. 1536-well;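 active = percent inhibition above the cutoff of mean plus 3 SD of all tested compounds, set per screening campaign, cut at about 20% in these data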;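 also: 0% = DMSO wells and 100% = biotin wells as full block of FRET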
#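 Test system – NR2E3–RetCOR corepressor complex · Quantity – NR2E3 fusion 1.35 nM · Buffer or medium – Tris pH 7.5 · Incubation – Compound–protein incubation for 5 h at 4 °C · Technique – TR-FRET, Eu(K)-anti-GST donor, streptavidin-D2 acceptor, ex 340, em 617/671 nm · Evaluation – percent inhibition of 671/617 nm emission ratio versus biotin and DMSO controls · Plate – 1536-well format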
# V-ATPase pHluor – regulators of yeast V-ATPase proton pumping, primary screen, pHLuorin cytosolic pH fluorescence; S. cerevisiae; response, % at 10 µM; 350,000 compounds, 0.37% hits; in the data active = response mostly above about 7.3%, no sharp cut-off; inactive = mostly below about 5.4%; also: actives read high
# Env fusion inh – inhibitors of HIV-1 Env-driven cell-cell fusion, primary screen, HeLa-JRFL effector, CEM21 target cells, luciferase | inhibition, % at 12.3 µM | 360,000 compounds, 1.1% hits | AID 651610, 2012;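 active = mean replicate inhibition score of at least 50 and every replicate individually at or above 50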;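 also: 0% = plate neutral controls and 100% = maraviroc near 300 nM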
# GAA30 counter – GAA30 FXN promoter activators, confirmation, counter-screen for GAA850 frataxin promoter activator project, cell-based, luminescence, HEK293, lucGAA30, triplicate; shares compounds with GAA850 FXN act; HEK293 lucGAA30 FXN promoter luciferase, 24 h; DMSO = 0%, 5 µM ipriflavone = 100%; activation, % at 6 µM; 1,900 compounds, 66% hits; AID 588350, 2011;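 active = mean activation above the mean of solvent-only control wells plus 3 SD, cut at about 22% in these data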;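 also: counterscreen of GAA850 promoter hits where activity marks nonselective or luminescence artifacts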
# FXN GAA850 conf – FXN GAA850 promoter activators in reporter cells, confirmation, cell-based, luminescence, HEK293 lucGAA850, triplicate; 1,900 compounds, 86% hits; shares compounds with GAA850 FXN act; activation, % at 6 µM; HEK293 lucGAA850 FXN promoter luciferase reporter, 24 h; 100% = activation by SAHA; AID 588351, 2011;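 active = mean activation above a set limit taken from the primary screen, cut at about 8% in these data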;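 also: 0% = DMSO wells and 100% = 10 µM SAHA wells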
# * hit, by the source's call; i = inactive; / = no result shown; [ ] = another dose, or the depositor's remark. Sampled rows, rich in hits. Any-hit rate of the full collection: about 2.2%.
SMILES,GalR3 antagonist,GAA850 FXN act,NR2E3 ag-1,NR2E3 ag-2,V-ATPase pHluor,Env fusion inh,GAA30 counter,FXN GAA850 conf
Cc1nn2cc(-c3ncc(C(F)(F)F)cc3Cl)cnc2c1Br,-0.6,10.0*,-98.8,2.2,3.5,-90.6,54.1*,19.7*
Cc1c(C(=O)N2CCOCC2)sc2ncnc(N3CCc4ccccc4C3)c12,-0.8,-0.4,-27.7,1.5,0.5,/,/,/
CCOC(=O)c1cnc(SCc2ccccc2)nc1N,-9.1,9.9*,-114.9,3.2,-2.3,-77.2,117.3*,39.2*
O=C(Oc1cccccc1=O)c1ccccc1,0.3,0.8,26.3,-7.8,0.8,-0.1,/,/
CCn1c(-c2ccccc2)csc1=Nc1ccc(O)cc1,-5.6,9.3*,-82.2,1.8,3.5,-47.1,99.4*,36.7*
C[C@@H]1CN([C@H](C)CO)C(=O)Cc2cc(NC(=O)Cc3cn(C)c4ccccc34)ccc2O[C@H]1CN(C)Cc1ccc(C(=O)Nc2ccccc2N)cc1,/,/,/,/,/,-0.8[16.7 µM],/,/
C=C1C(=O)O[C@H]2[C@H]1[C@H](OC(=O)/C(C)=C\C)C[C@]1(CO1)[C@@H]1[C@H](OC(C)=O)C=C(C)[C@]21O,-1.9,11.9*,-16.5,/,-3.6,-3.0,4.3,17.3*
CCS(=O)(=O)N1CCN(c2ccc([N+](=O)[O-])c(NC(C)c3ccccc3)c2)CC1 (stereo not given),-1.9,1.5,-4.5,2.3,-4.2,/,/,/
Cc1cc(C)n(-c2ccc(C(=O)Nc3cccc(S(=O)(=O)N(C)C)c3)cc2)n1,-6.0,-2.9,8.7,0.8,1.9,27.3,/,/
C[C@@H]1CCCCO[C@H](CN(C)Cc2ccc(C(F)(F)F)cc2)[C@H](C)CN([C@@H](C)CO)C(=O)c2cc(NC(=O)Nc3ccccc3)ccc2O1,/,/,/,/,/,39.7[16.7 µM],/,/
COc1ccc(C2=Nn3c(nnc3-c3ccccc3)SC2)cc1OC,-2.8,9.5*,-1.2,-5.0,8.4,-24.1,21.9*,17.9*
Cc1ccc(Cl)cc1NC(=O)C(Cc1ccccc1)N1C(=O)C2C3CCC(C3)C2C1=O (stereo not given),-10.8,15.3*,-4.8,3.0,5.3,/,18.7,9.4*
COC(=O)c1ccc(CSc2nc3ccccc3c(=O)n2-c2ccccc2)o1,-1.5,15.6*,2.6,5.1,4.0,/,20.5,12.4*
CO[C@@H]1CN(C)C(=O)c2cc(NC(=O)c3cc(C)on3)ccc2OC[C@H](C)N(CC2CC2)C[C@H]1C,/,/,/,/,/,45.0[16.7 µM],/,/
CCS(=O)(=O)Nc1ccc2c(c1)C(=O)N(C)C[C@H](OC)[C@H](C)CN(CCC(F)(F)F)[C@@H](C)CO2,/,/,/,/,/,12.3[16.7 µM],/,/
Cc1nc(/N=C(\N)NC(=O)c2ccccc2)nc2ccccc12,/,8.3*,-90.1,-1.4,-1.1,/,97.2*,32.5*
COc1ccccc1NC(=O)c1cnc(SCC(=O)NCC2CCCO2)n(C)c1=O (stereo not given),0.6,9.5*,-35.6,-1.1,-1.6,-11.1,17.7,24.3*
Cc1ccc(NC(=O)NC2CCCCCCC2)cc1C,-3.2,9.7*,-46.8,/,-3.8,-106.6,92.6*,35.5*
COc1ccc(NC(=O)Nc2ccc3c(c2)C(=O)N([C@@H](C)CO)C[C@@H](C)[C@H](CN(C)Cc2ccccc2)OCCCC[C@@H](C)O3)cc1,/,/,/,/,/,-3.5[16.7 µM],/,/
O=C1Nc2ccccc2Nc2ccc([N+](=O)[O-])cc21,-10.3,8.3*,19.2,-3.3,0.9,-11.2,114.6*,35.4*
COc1ccc(C(=O)/C=C/Sc2nc3ccccc3o2)cc1,-5.3,9.8*,-21.4,-6.7,6.1,-284.0,4.8,5.3
C[C@@H]1CN([C@H](C)CO)C(=O)Cc2cc(NS(=O)(=O)c3cccs3)ccc2O[C@@H]1CN(C)S(=O)(=O)c1ccc(F)cc1,/,/,/,/,/,4.5[16.7 µM],/,/
CC1=C(C(N)=O)C(c2ccc(Cl)cc2)n2nc(CCCO)nc2N1 (stereo not given),0.4,0.0,16.9,-1.2,2.5,-10.4,/,/
CN1C(=O)/C(=C\c2ccncc2)SC1=Nc1ccccc1,-10.3,8.4*,-8.9,2.3,1.0,/,-1.0,7.2
C[C@@H]1CN([C@@H](C)CO)C(=O)c2cc(NS(=O)(=O)c3ccccc3)ccc2O[C@@H]1CN(C)CC1CC1,/,/,/,/,/,0.9[16.7 µM],/,/
SMILES,GalR3 antagonist,GAA850 FXN act,NR2E3 ag-1,NR2E3 ag-2,V-ATPase pHluor,Env fusion inh,GAA30 counter,FXN GAA850 conf
C[C@@H]1CN([C@@H](C)CO)C(=O)Cc2cc(NC(=O)Nc3ccc4c(c3)OCO4)ccc2O[C@H]1CN(C)C(=O)Nc1ccc(C(F)(F)F)cc1,/,/,/,/,/,17.6[16.7 µM],/,/
O=C(C[C@H]1CC[C@H](NC(=O)c2ccc3c(c2)OCO3)[C@@H](CO)O1)NCc1ccc(Cl)cc1,/,/,/,/,/,-14.5[16.7 µM],/,/
C[C@H](CO)N1C[C@H](C)[C@@H](CN(C)Cc2ccccc2)Oc2ccc(NC(=O)CCN3CCOCC3)cc2CC1=O,/,/,/,/,/,25.8[16.7 µM],/,/
O=C1/C(=C\c2ccc(O)c(O)c2)N=C2CCCCCN12,-3.9,9.8*,2.6,-8.7,-0.6,0.6,74.0*,18.8*
CC(C)C#Cc1ccc2c(c1)O[C@@H](CN(C)C(=O)Cc1ccccn1)[C@H](C)CN([C@@H](C)CO)S2(=O)=O,/,/,/,/,/,2.7[16.7 µM],/,/
N#Cc1ccc(Nc2nc(NCc3ccccc3)nc3ccsc23)cc1,-3.0,9.5*,-50.9,/,/,16.3,32.8*,13.3*
CC(C)(C)N1C(=O)[C@H]2[C@@H](c3ccc(Br)cc3)N3C(=O)N(c4cccc(F)c4)C(=O)[C@@]3(C)[C@H]2C1=O,-6.4,8.8*,7.8,0.6,-0.9,13.5,33.6*,17.9*
CC[C@@]12C(=O)N(c3cccc(Br)c3)C(=O)N1[C@H](c1ccc(OC)cc1)[C@@H]1C(=O)N(C(C)(C)C)C(=O)[C@@H]12,2.3,11.0*,-12.4,0.9,2.4,95.5*,39.1*,9.2*
COc1ccc(CCN(C)C(=O)CCc2nnc(-c3ccccc3)o2)cc1OC,-2.1,9.3*,-142.0,2.4,-2.4,-51.6,110.4*,30.6*
COc1cc(Nc2c3ccccc3nc3ccccc23)cc(OC)c1OC,-10.8,-2.0,2.4,-4.1,-1.9,-75.7,/,/
O=C(Cc1ccccc1)N[C@H]1CC[C@H](CC(=O)N2CCCCC2)O[C@@H]1CO,/,/,/,/,/,-4.3[16.7 µM],/,/
